An excerpt weighted towards active compounds, which were near 3.7% of everything screened.
rCAG RNA binder: binds r(CAG) RNA repeats. r(CAG) RNA repeat, TO-PRO-1 dye displacement fluorescence. inhibition, % at 3 µM. actives 1.3% (n = 370,000);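 active means inhibition above the plate cutoff, the mean of all test compounds on that plate plus 3 SD, cut at about 35% in these data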;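 further: 0% = DMSO alone and 100% = 100 µM mitoxantrone as full dye displacement; higher means more dye released from RNA so lower well fluorescence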
HCV NS3 hel inh: blocks Hepatitis C virus NS3 helicase unwinding | NS3 helicase DNA unwinding, Cy5 molecular beacon fluorescence | inhibition, % at 10.9 µM | actives 0.56% (n = 290,000);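 active means inhibition above the mean of all tested compounds plus 3 SD, set per campaign, cut at about 35% in these data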;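 further: 0% = DMSO wells and 100% = thioflavine S control wells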
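test system = hepatitis C virus NS3 helicase domain fragment enzyme | reagent = annealed dual-labelled DNA beacon duplex, ATP-started | times = 1 h at 25 °C | detection = Cy5 fluorescence, 0 and 60 min reads | read-out basis = percent inhibition from t60/t0 fluorescence ratio | control set = DMSO and thioflavine S | replication = one well per compound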
TAAR1 antag: antagonists of human TAAR1; CHO RD-HGA16 TAAR1, Fluo-8 calcium fluorescence, antagonist; inhibition, % at 3 µM; actives 1.5% (n = 360,000);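 active means inhibition above a per-plate cutoff, the mean inhibition of test compounds on that plate plus 3 SD, cut at about 49% in these data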;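 further: 0% = DMSO plus EC80 beta-PEA response and 100% = DMSO alone without agonist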
Target sequence (Q96RJ0 whole entry, looked up): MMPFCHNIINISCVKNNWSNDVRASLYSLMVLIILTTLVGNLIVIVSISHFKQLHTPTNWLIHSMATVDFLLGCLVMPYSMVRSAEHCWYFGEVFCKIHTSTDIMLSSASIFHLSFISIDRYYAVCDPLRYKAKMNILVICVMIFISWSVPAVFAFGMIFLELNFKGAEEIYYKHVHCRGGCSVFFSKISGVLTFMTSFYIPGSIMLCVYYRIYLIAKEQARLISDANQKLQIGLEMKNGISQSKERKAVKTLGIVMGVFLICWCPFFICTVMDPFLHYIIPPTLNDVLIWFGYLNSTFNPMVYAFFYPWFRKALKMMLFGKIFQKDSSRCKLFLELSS
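Material: RD-HGA16 CHO cells with stable hTAAR1 and Gα16; Dosing: single nominal final test compound concentration of 3 µM; Schedule: seeding 17-24 h prior, 75-min 37 °C, 30-min RT dye loading; Detection: kinetic Fluo-8 calcium fluorescence measurement; Measure: % inhibition from peak post-agonist over basal fluorescence ratio; Benchmarks: vehicle and agonist controls.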
HCV core dimer: HCV core protein dimerization inhibition | TR-FRET GST/Flag-core106 dimerization, 1536-well | inhibition, % at 5 µM | actives 0.33% (n = 300,000) | AID 1899;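 active means inhibition above the mean of all tested compounds plus 3 SD, set per screening campaign, cut at about 45% in these data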
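Material: GST/Flag-tagged HCV core106 proteins. Incubation: 4 h, 22.5 °C incubation. Read-out basis: inhibition (%) from 671 over 617 nm ratio. Measured by: TR-FRET, excitation 340 nm, emission 617 and 671 nm.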
TAAR1 agonist: human TAAR1 agonism; AID 624467; activation, % at 3 µM; Q96RJ0; actives 0.99% (n = 360,000); CHO RD-HGA16 TAAR1, Fluo-8 calcium fluorescence; vehicle wells 0%, saturating PEA agonist 100%;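 active means activation above the mean activation of all test compounds in the run plus 3 SD, cut at about 38% in these data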
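System: CHO-derived RD-HGA16 cells with stable Gα16 and human TAAR1 / Times: 17-24 h plating, Fluo-8 75 min 37 °C, 30 min RT / Technique: calcium-sensitive Fluo-8 signal, excitation 470-495, emission 515-575 nm / Measure: % activation relative to PEA EC100 response / Benchmarks: DMSO and PEA EC100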
TAAR1 ag confirm: confirmation of human TAAR1 agonists. shares compounds with TAAR1 agonist. CHO RD-HGA16 TAAR1, Fluo-8 calcium fluorescence; scaled: DMSO 0%, maximal phenethylamine 100%. activation, % at 3 µM. actives 82% (n = 2,400). AID 651783;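 active means activation above a cutoff set at the run's mean compound activation plus 3 SD, cut at about 39% in these data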
Ga16 ag counter: nonselective agonism, TAAR1 counter-screen. shares compounds with TAAR1 agonist. CHO-Ga16 parental, Fluo-8 calcium fluorescence; normalized to maximal ATP response, DMSO zero. activation, % at 3 µM. actives 50% (n = 2,400);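 active means activation above the run cutoff, the mean activation over all tested wells plus 3 SD, cut at about 12% in these data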;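 further: 0% = DMSO wells and 100% = maximal ATP response on the peak over basal ratio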
TAAR1 desensitize: TAAR1 response desensitization, agonist counter-screen; CHO RD-HGA16 hTAAR1, Fluo-8 calcium, beta-PEA response inhibition; AID 651951; inhibition, % at 3 µM; actives 46% (n = 2,400); shares compounds with TAAR1 agonist;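 active means inhibition above the run cutoff, the mean inhibition of all test compounds plus 3 SD, cut at about 49% in these data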;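 further: beta-PEA stimulus applied at its EC80; loss of beta-PEA calcium signal after compound pretreatment read as receptor desensitization; 0% = DMSO with beta-PEA at EC80 and 100% = DMSO alone without agonist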
Ga16 antag count: nonselective Ga16 antagonism, counter-screen | AID 651952 | shares compounds with TAAR1 agonist | CHO-Ga16 ATP-induced calcium, Fluo-8 fluorescence | inhibition, % at 3 µM | actives 39% (n = 2,400);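 active means inhibition above the plate's mean compound inhibition plus 3 SD, computed per plate, cut at about 22% in these data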;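 further: 0% = EC80 ATP with DMSO and 100% = DMSO wells without ATP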
An asterisk follows results filed as active; . = no result shown; ! = not confirmed by another sample.

SMILES | rCAG RNA binder | HCV NS3 hel inh | TAAR1 antag | HCV core dimer | TAAR1 agonist | TAAR1 ag confirm | Ga16 ag counter | TAAR1 desensitize | Ga16 antag count
CN(CCc1ccccc1)C(C(=O)c1ccc2c(c1)OCO2)c1nnnn1-c1ccccc1NC(=O)OC(C)(C)C (configuration not stated) | 11 | . | 78* | . | 86* | 85* | 1 | 82* | 8
O=c1c(Cl)c(Cl)cnn1Cc1nnc(-c2ccccc2Br)o1 | 11 | 6 | 104* | . | 122* | 141* | 111* | 106* | 99*
CCCCOCCCNC(=O)C[C@@H]1C(=O)N(Cc2ccc(OC)cc2)C2=CCN(C(=O)OC(C)(C)C)C[C@]21C(=O)OCC | 2 | . | . | . | . | . | . | . | .
CN(C)c1ccc(NC(=S)OC2CCC23CCC(c2ccccc2)CC3)cc1 (configuration not stated) | 5 | . | . | . | . | . | . | . | .
CC(=O)c1cccc(NC(=O)CSc2ccc(-c3sc(C)nc3C)nn2)c1 | 1 | 5 | 20 | 7 | 6 | . | . | . | .
O=C(NCCc1ccccc1)C(=O)NCC1CCCN1S(=O)(=O)c1cccs1 (configuration not stated) | 3 | . | 69* | 2 | 89* | 98* | 9 | 95* | 27*
COc1ccc(Cl)cc1Cn1c(C)c(C(=O)NCc2ccc(C#N)cc2)sc1=O | 3 | . | 76* | . | 68* | 74* | 37* | 74* | 50*
O=C(NNC(=S)NC(=O)c1cccc([N+](=O)[O-])c1)c1ccc(Br)cc1 | 3 | 9 | 14 | -2 | 99* | 107* | 81* | 77* | 44*
COc1ccc(-c2ccc3c(n2)CCCN3S(=O)(=O)c2ccccc2C)cc1 | 4 | . | 19 | . | -1 | . | . | . | .
C#CCNC(=O)C[C@@H]1C(=O)N(Cc2ccc(OC)cc2)C2=CCN(C(=O)OC(C)(C)C)C[C@]21C(=O)OCC | 2 | . | . | . | . | . | . | . | .
Nc1nc(-c2ccccc2)cn1/N=C/c1ccccc1 | 6 | -1 | 30 | 3 | 61* | 93* | 5 | 70* | 10
COC(=O)c1cnc(Nc2nc(C(N)Cc3ccccc3)cs2)nc1C(F)(F)F (configuration not stated) | 20 | . | 43 | . | 63* | 50* | 27* | 31 | 23*
O=C(N1CCOCC1)N1CC[C@H]2[C@H](CCCN2Cc2cc(F)cc(F)c2)C1 | 0 | . | . | . | . | . | . | . | .
Nc1c(C(=O)CSc2nnnn2-c2ccc(O)cc2)c(=O)[nH]c(=O)n1C1CC1 | 4 | . | -32 | . | 1 | . | . | . | .
COC(=O)C1=C(C)N(Cc2cccc(C(F)(F)F)c2)C(=NCC2CC2)NC1c1ccccc1 (configuration not stated) | 7 | . | 97* | . | 121* | 115* | 79* | 100* | 74*
CN1C[C@@H]2[C@@H]3C(=O)N(Cc4ccccc4)C(=O)[C@@H]3[C@](Cc3ccccc3)(C1=O)N2C(=O)c1ccccc1 | -4 | . | 16 | . | 23 | . | . | . | .
COc1cccc2cc(CC(=O)c3ccc(C)c(C)c3)c(=O)oc12 | -1 | 3 | 34 | 13 | 7 | . | . | . | .
COc1ccc(-n2nc(C(=O)NCC(=O)N(C)Cc3ccccc3)c3ccccc3c2=O)c(OC)c1 | -5 | 2 | 7 | 0 | -1 | . | . | . | .
Cc1ccc(CNC(=O)CCS(=O)(=O)c2cc3c(cc2Br)CCN3C(=O)C2CC2)o1 | 6 | . | . | . | . | . | . | . | .
COC(=O)c1cc(-c2cnc(OC)nc2OC)c(=O)n2c1CCC2 | 1 | . | . | . | . | . | . | . | .
COc1ccc(NC(=O)Cn2nnc(-c3ccccc3NC(=O)c3ccco3)n2)cc1 | 8 | 0 | 8 | 4 | 9 | . | . | . | .
Cn1c(N/N=C\c2cccc(O)c2)cc(=O)n(C)c1=O | 2 | 4 | 7 | 0 | 52* | 77* | 1 | 15 | 5
C[C@H]1CCC[C@@H](O)CC(=O)c2c(O)cc(O)cc2CC(=O)O1 | 1 | . | . | . | . | . | . | . | .
COc1ncnc2c1ncn2CCCNCC(C)c1ccccc1 (configuration not stated) | 0 | . | 47 | . | 65* | 81* | 0 | 50* | 4
CCc1nc2nc(C)c(NS(=O)(=O)c3ccc(Cl)cc3)c(=O)n2[nH]1 | 3 | 12 | 3 | -5 | 3 | . | . | . | .
SMILES | rCAG RNA binder | HCV NS3 hel inh | TAAR1 antag | HCV core dimer | TAAR1 agonist | TAAR1 ag confirm | Ga16 ag counter | TAAR1 desensitize | Ga16 antag count
O=C(NCCN1C(=O)C2C3C=CC(C3)C2C1=O)c1cc(Cl)cc(Cl)c1 (configuration not stated) | 1 | . | . | . | . | . | . | . | .
Cc1cc(NS(=O)(=O)c2ccc(NC(=O)CCCOc3ccccc3)cc2)no1 | 20 | 17 | 9 | -4 | 4 | . | . | . | .
O=C(c1ccccc1)N1CCC(c2nc(-c3ccc(S(=O)(=O)NCC4CCCO4)cc3)no2)CC1 (configuration not stated) | -3 | 14 | 33 | 1 | 43* | 10 | 10 | 16 | 27*
CCOc1cccc(-c2c(C(=O)N/N=C/c3ccsc3)nnn2-c2nonc2N)c1 | 3 | -7 | 20 | 3 | 118* | 136* | 93* | 67* | 27*
CN(CCO)C1CN(Cc2cn(Cc3ccccc3C(F)(F)F)nn2)S(=O)(=O)C1 (configuration not stated) | 4 | . | . | . | . | . | . | . | .
Cc1nc(NCCc2ccccc2)c2nnn(Cc3ccccc3)c2n1 | -1 | -5 | 45 | 0 | 51* | 77* | 15* | 45 | 2
CC(C)NS(=O)(=O)c1ccc(NC(=O)C(C)Oc2ccc(C(=O)c3ccccc3)cc2)cc1 (configuration not stated) | 1 | -9 | 105* | 10 | 123* | 122* | 84* | 105* | 86*
Cc1cccc(N2CCN(C(=S)Nc3ccc4nc(N5CCN(C)CC5)cc(C)c4c3)CC2C)c1 (configuration not stated) | 5 | -55 | 85* | 5 | 93* | 103* | 44* | 94* | 35*
Cc1cc(C(=O)Nc2ccc(Cl)c(Cl)c2)n(-c2ccccc2)n1 | 1 | . | . | . | . | . | . | . | .
COc1ccc(CC(N)c2csc(Nc3cccc(OC)n3)n2)cc1 (configuration not stated) | 15 | . | 26 | . | 61* | 71* | 30* | 35 | 29*
CCc1cc(=O)oc2cc(C)c(CN3CCCC(C)C3)c(O)c12 (configuration not stated) | 27 | 25 | 7 | 61* | 51* | 82* | 1 | 40 | 0
Cc1cc2c(cc(C(=O)OCC(=O)NC3CCCCC3)n2C)o1 | 2 | . | 52* | . | 67* | 23 | 34* | 52* | 42*
CCN1C(=O)c2cccc3c(S(=O)(=O)N(C)C)ccc1c23 | 3 | . | -12 | . | 1 | . | . | . | .
Cc1ccc(-n2c(SCC(=O)c3ccccc3Br)nnc2-c2ccncc2)cc1 | 9 | . | . | . | . | . | . | . | .
Cc1ccc(CN2CCCCC(NC(=O)c3cccc(C(F)(F)F)c3)C2=O)cc1 (configuration not stated) | 0 | . | . | . | . | . | . | . | .

Screening data from PubChem.
